Source: ChEMBL document CHEMBL2069264, “Halogenated anthraquinones from the marine-derived fungus Aspergillus sp. SCSIO F063” (J Nat Prod, 2012)
Activity calls are given as the source filed them. The rule behind the calls is not given here.

Assays:
SF-268 = assay: Cytotoxicity against human SF268 cells after 72 hrs BY SRB assay; assay type: functional, cell-based; settings: SF-268, 72 h
Summary of the method: (§1)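 Cells seeded at 3 × 10^4 cells/mL (180 μL per well) and preincubated 24 h at 37 °C, 5% CO2. Compound added at various concentrations (20 μL), then 72 h further incubation. Fixed with 50% (w/v) TCA, stained 30 min with 0.4% SRB in 1% acetic acid, washed with 1% acetic acid. Dye dissolved in 10 mM Tris base, OD read at 570 nm. Cisplatin as positive control. Triplicate; IC50 by nonlinear curve fitting.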

MCF7 = assay: Cytotoxicity against human MCF7 cells after 72 hrs BY SRB assay; assay type: functional, cell-based; settings: MCF7, 72 h; summary of the method: as §1
Bacillus subtilis = assay: Antimicrobial activity against Bacillus subtilis ATCC 6633 assessed as diameter of zone of growth inhibition at 10 ug/6 mm disc incubated for 12 hrs by disc diffusion assay; assay type: functional, organism-based
Summary of the method: (§2)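 Bacteria grown 10 h at 37 °C in LB broth as seed cultures, then mixed into LB agar to pour plates. Sterile 6 mm filter disks loaded with 5 μL test solution at 2 μg/μL in DMSO; ampicillin disks (5 μg/μL in DMSO) as positive control. Plates incubated 12 h at 37 °C, then diameter of the growth-inhibition zone around each disk recorded.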

NCI-H460 = assay: Cytotoxicity against human NCI-H460 cells after 72 hrs BY SRB assay; assay type: functional, cell-based; settings: NCI-H460, 72 h; summary of the method: as §1
Staphylococcus aureus = assay: Antimicrobial activity against Staphylococcus aureus ATCC 29213 assessed as diameter of zone of growth inhibition at 10 ug/6 mm disc incubated for 12 hrs by disc diffusion assay; assay type: functional, organism-based; summary of the method: as §2
Bacillus thuringiensis = assay: Antimicrobial activity against Bacillus thuringiensis ATCC 39765 assessed as diameter of zone of growth inhibition at 10 ug/6 mm disc incubated for 12 hrs by disc diffusion assay; assay type: functional, organism-based; summary of the method: as §2

Row | SMILES | IC50 (SF-268) | IC50 (MCF7) | diameter of the inhibition zone (DIZ) (Bacillus subtilis) | IC50 (NCI-H460) | diameter of the inhibition zone (DIZ) (Staphylococcus aureus) | diameter of the inhibition zone (DIZ) (Bacillus thuringiensis)
1 | CCCC/C=C/c1c(O)cc2c(c1O)C(=O)c1c(O)cc(O)cc1C2=O [AVERYTHRIN] | > 50 µM | 29.7 µM | inactive | > 50 µM | inactive | inactive
2 | CCCCC[C@H](OC)c1c(O)cc2c(c1O)C(=O)c1c(cc(O)c(Cl)c1O)C2=O | 34.1 µM | 26.1 µM | inactive | 37.2 µM | inactive | inactive
3 | CCCC/C=C/c1c(O)cc2c(c1O)C(=O)c1c(cc(O)c(Cl)c1O)C2=O | > 50 µM | > 50 µM | inactive | > 50 µM | inactive | inactive
4 | CCCCC[C@H](O)c1c(O)cc2c(c1O)C(=O)c1c(O)cc(OC)cc1C2=O | > 50 µM | > 50 µM | inactive | > 50 µM | inactive | inactive
5 | CCCCC[C@H](OC)c1c(O)cc2c(c1O)C(=O)c1c(cc(OC)c(Br)c1O)C2=O | > 50 µM | > 50 µM | inactive | > 50 µM | inactive | inactive
6 | CCCCC[C@H](OC)c1c(O)cc2c(c1O)C(=O)c1c(O)cc(OC)cc1C2=O | > 50 µM | > 50 µM | inactive | > 50 µM | inactive | inactive
7 | CCCC/C=C/c1c(O)cc2c(c1O)C(=O)c1c(cc(OC)c(Cl)c1O)C2=O | > 50 µM | 24.4 µM | inactive | > 50 µM | inactive | inactive
8 | CCCCC[C@H](O)c1c(O)cc2c(c1O)C(=O)c1c(O)cc(O)cc1C2=O | > 50 µM | 45.5 µM | inactive | > 50 µM | inactive | inactive
9 | CCCCC[C@H](OC)c1c(O)cc2c(c1O)C(=O)c1c(cc(OC)c(Cl)c1O)C2=O | > 50 µM | > 50 µM | inactive | > 50 µM | inactive | inactive
10 | CCCCC[C@H](O)c1c(O)cc2c(c1O)C(=O)c1c(cc(OC)c(Br)c1O)C2=O | 24.7 µM | 25.6 µM | inactive | 18.9 µM | inactive | inactive
11 | CCCCC[C@H](OC)c1c(O)cc2c(c1O)C(=O)c1c(O)cc(O)cc1C2=O | 33.6 µM | 35.3 µM | inactive | 44.2 µM | inactive | inactive
12 | CCCCC[C@H](OCCCC)c1c(O)cc2c(c1O)C(=O)c1c(O)cc(O)cc1C2=O | 47.2 µM | 40.5 µM | inactive | > 50 µM | inactive | inactive
13 | CCCCC[C@H](O)c1c(O)cc2c(c1O)C(=O)c1c(cc(OC)c(Cl)c1O)C2=O | 7.11 µM | 6.64 µM | inactive | 7.42 µM | inactive | inactive
14 | CCCCC[C@H](OCCCC)c1c(O)cc2c(c1O)C(=O)c1c(cc(O)c(Cl)c1O)C2=O | > 50 µM | 49.5 µM | inactive | > 50 µM | inactive | inactive
15 | CCCCC[C@H](O)c1c(O)cc2c(c1O)C(=O)c1c(cc(O)c(Cl)c1O)C2=O | > 50 µM | 36.4 µM | inactive | > 50 µM | inactive | inactive
